Results on 14 molecules are retold here after PubChem BioAssay.

Experiment [1] is described as follows: inhibitors of TNFa-induced NFkB p65 translocation, primary screen, imaging, HUVEC, MLSMR starter and 10KST1 sets (AID 438;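 active = inhibition above 20% together with a positive visual image hit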;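 also: compound added about 3h40 before a 20 min TNFalpha stimulation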;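 as to inhibition: signal is the nuclear over cytoplasmic p65 intensity ratio per well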). Conditions: HUVEC TNFa-induced p65 nuclear translocation; cell count: measured here: nuclei count (cytotoxicity indicator), at 2.08 µM; inhibition: at 2 µM, stronger effect = higher value, 0% TNFa-plus-vehicle, 100% no-TNFa wells.
The nature of experiment [2]: reduction of polyQ htt aggregates in cells – imaging, exon1htt(103Q)mCFP cells, high-content imaging, primary screen (AID 483;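 active = visual image review flags a hit and inhibition of aggregation exceeds 20%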;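 also: compound exposure lasted 3 days before fixation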;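 as to nuclei count: percent of the per-plate median nuclei count of sample wells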). The conditions noted are these: exon1htt(103Q)mCFP cell line, aggregate imaging, at 2 µM; inhibition of aggregation: stronger effect = higher value; nuclei count: measured here: cell count, toxicity.
Experiment [3] can be described thus: endothelial E-selectin expression blockers – imaging, HUVEC, immunofluorescence, MLSMR starter and 10KST1 sets, primary screen (AID 487;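 active = visually confirmed hit in the image check and inhibition above 20%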;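 as to inhibition: signal is fraction of cell area covered by stained E-selectin grains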;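 as to nuclei count: 100% = median nuclei count of all wells on the same plate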). Conditions: HUVEC TNFalpha-induced E-selectin immunofluorescence imaging, at 2 µM; inhibition: stronger effect = higher value; nuclei count: measured here: cell number, toxicity.
Experiment [4] concerns the target Voltage-gated potassium channel subunit beta-2 (Rattus norvegicus) (UniProt P62483). Description: inhibitors of rat Kvbeta2 reductase activity – biochemical, NADPH fluorescence, primary screen (AID 622).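 Also: slope of raw intensity against log time taken from 70 to 1610 s.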 The conditions noted are these: recombinant KvBeta, 4-cyanobenzaldehyde reduction, at 10 µM, stronger effect = higher value.
Experiment [5] has the same target. Description: enhancers of rat Kvbeta2 NADPH turnover – biochemical, NADPH fluorescence, primary screen (AID 623;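 active = NADPH fluorescence slope more negative than the mean of all samples by about 3 SD, 99.7% confidence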;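 also: fluorescence intensity change per second fitted from 20 to 320 s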). The conditions noted are these: Recombinant KvBeta, NADPH fluorescence decrease slope, 10 min; at 10 µM; stronger effect = lower value.
In experiment [6] the target is Muscarinic acetylcholine receptor M4 (Homo sapiens) (UniProt P08173). Kind of experiment: M4-linked GIRK flux change, two-sided – cell-based, HEK293 M4/GIRK, thallium flux, BTC-AM, M4 allosteric agonist project, primary screen (AID 625;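 active = fluorescence slope after compound addition differing from the mean of all tested samples at 99.7% confidence, mostly higher but some lower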;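 also: thallium influx through GIRK channels coupled to M4 in HEK293 cells with BTC-AM dye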). The conditions noted are these: at 10 µM, actives lie on both sides. In short, it runs like this: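 Material – HEK293 cells with M4 receptor and GIRK channels · Buffer or medium – pH 7.3 thallium assay buffer · Doses – one dose, 10 µM final · Timing – cells overnight at 37 °C, BTC-AM loading 1 h, reads 2 min total · Measured by – kinetic fluorescence with BTC-AM dye · Controls – carbachol and DMSO controls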

Experiment [7] is described as follows: blockers of RIG-like receptor reporter activation – cell-based, Sendai virus stimulus, luciferase, 10K MLSCN set, TLR/RLR signaling modifier project, primary screen (AID 602276;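 active = inhibition at or above 50% at 10 µM; inactive = inhibition below 50%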;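 also: firefly luciferase from ISG56 promoter only with Renilla not read in this screen; 0% = Sendai virus plus DMSO and 100% = medium plus DMSO without virus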). The conditions noted are these: HEK293 RL24 IRF3 luciferase reporter, at 10 µM, stronger effect = higher value.
A short description of experiment [8]: TLR3 IRF3 reporter activation blockers – cell-based, poly I:C stimulus, luciferase, 10K MLSCN set, primary screen (AID 602277;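 active = inhibition of the reporter signal at or above 50%; inactive = inhibition below 50%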). Conditions: HEK293-TLR3 RL24 IRF3 luciferase reporter, at 10 µM, stronger effect = higher value. (Reporter assays use an easily measured gene product as a stand-in for the process of interest.)

Active and inactive are the calls of the source.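 The calls were made as follows, unless noted: active = fluorescence slope higher than the sample average by over 3 SD (cut at about -0.22 in these data, passing the limit was not always enough); inactive = the rest.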

Sequence of Voltage-gated potassium channel subunit beta-2 (Rattus norvegicus) (P62483 whole entry, looked up): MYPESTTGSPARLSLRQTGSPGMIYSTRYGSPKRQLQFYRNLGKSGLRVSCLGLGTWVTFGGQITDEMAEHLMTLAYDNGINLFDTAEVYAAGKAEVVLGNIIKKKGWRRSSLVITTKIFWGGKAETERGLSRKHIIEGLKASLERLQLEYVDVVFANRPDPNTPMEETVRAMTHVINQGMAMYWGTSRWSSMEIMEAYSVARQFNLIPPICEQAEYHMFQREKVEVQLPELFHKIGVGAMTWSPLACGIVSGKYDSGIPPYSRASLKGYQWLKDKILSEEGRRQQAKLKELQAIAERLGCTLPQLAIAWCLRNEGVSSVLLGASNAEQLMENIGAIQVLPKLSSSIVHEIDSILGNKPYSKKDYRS
Sequence of Muscarinic acetylcholine receptor M4 (Homo sapiens) (P08173 whole entry, looked up): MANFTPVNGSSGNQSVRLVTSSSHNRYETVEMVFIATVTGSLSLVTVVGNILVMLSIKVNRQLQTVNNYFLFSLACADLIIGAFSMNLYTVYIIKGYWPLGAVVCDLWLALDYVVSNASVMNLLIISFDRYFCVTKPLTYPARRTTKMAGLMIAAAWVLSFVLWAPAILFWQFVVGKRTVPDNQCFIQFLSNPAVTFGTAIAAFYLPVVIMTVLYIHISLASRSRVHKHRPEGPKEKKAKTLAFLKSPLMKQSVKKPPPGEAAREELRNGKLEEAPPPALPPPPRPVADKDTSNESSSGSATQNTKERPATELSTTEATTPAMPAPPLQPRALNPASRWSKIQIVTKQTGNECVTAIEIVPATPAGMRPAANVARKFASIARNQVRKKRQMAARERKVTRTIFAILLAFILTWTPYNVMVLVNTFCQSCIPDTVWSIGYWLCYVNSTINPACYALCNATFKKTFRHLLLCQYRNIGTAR

The inhibition is the drop in the measured response relative to a control, in per cent. For `COc1ccc(-c2nn(-c3ccccc3)cc2/C=N/n2cnnc2)cc1OC`, the cell count in experiment [1] was determined as 737. For the same molecule, the inhibition in experiment [1] is 0.7% (inactive); in experiment [3], -74.5% (inactive); in experiment [7], 1.15% (inactive); in experiment [8], 1.32% (inactive). In addition, the inhibition of aggregation in experiment [2] is -17.1% (inactive). Further, the nuclei count stood at 100% in experiment [2] and 108% in experiment [3]. Also, the values for the fluorescence slope in experiment [4] and in experiment [6] were -0.464 (inactive) and 0.00596 (inactive), respectively. The NADPH fluorescence slope in experiment [5] was -6.1e-05 (inactive).

Regarding `Cc1nc(CNS(=O)(=O)c2ccc3c(c2)OCCO3)cs1`, in experiment [1], the cell count was found to be 309. Moreover, the inhibition in experiment [1] is 0.5% (inactive); in experiment [3], 12.1% (inactive); in experiment [7], -8.22% (inactive); in experiment [8], -38.6% (inactive). In addition, the inhibition of aggregation in experiment [2] was 10.1% (inactive). Besides, the nuclei count was 106% in experiment [2] and 110% in experiment [3]. The fluorescence slope was -0.568 (inactive) in experiment [4] and 0.00404 (inactive) in experiment [6]. Besides, in experiment [5], the NADPH fluorescence slope is -2.7e-05 (inactive).

In the case of `CCn1c(=O)cc(OCC(=O)NCCCN2CC(C)CC(C)C2)c2ccccc21` (centres undefined), in experiment [1], the cell count amounted to 395. Also, the inhibition in experiment [1] is -5.5% (inactive); in experiment [3] it was -25% (inactive); in experiment [7], 69.4% (active); in experiment [8] it was 55.8% (active). In addition, the inhibition of aggregation in experiment [2] was -18.3% (inactive). For the same molecule, the nuclei count in experiment [2] was found to be 111%; in experiment [3] it was 123%. For the same molecule, the fluorescence slope in experiment [4] was -0.511 (inactive); in experiment [6] it was 0.00485 (inactive). In experiment [5], the NADPH fluorescence slope was -0.000129 (inactive).

For `Cc1nc(NCc2ccccn2)c2ccccc2n1`, the cell count in experiment [1] worked out at 416. Also, the inhibition in experiment [1] is -13.6% (inactive); in experiment [3], -49.1% (inactive); in experiment [7], 4.35% (inactive); in experiment [8], -44.1% (inactive). Moreover, the inhibition of aggregation in experiment [2] is 13% (inactive). The nuclei count in experiment [2] is 69.7%; in experiment [3], 121%. Further, the fluorescence slope was -0.572 (inactive) in experiment [4] and 0.00634 (inactive) in experiment [6]. Besides, the NADPH fluorescence slope in experiment [5] is -4.7e-05 (inactive).

Turning to `CCCCOc1ccc(-c2nnn(CC(=O)NCc3ccco3)n2)cc1`, in experiment [1], the cell count was determined as 457. The inhibition in experiment [1] is 3.9% (inactive); in experiment [3], -62% (inactive); in experiment [7], 30.6% (inactive); in experiment [8], -15.6% (inactive). Further, in experiment [2], the inhibition of aggregation was -61.8% (inactive). The nuclei count in experiment [2] stood at 18.8%; in experiment [3] it was 104%. The fluorescence slope in experiment [4] is -0.523 (inactive); in experiment [6], 0.00448 (inactive). Moreover, the NADPH fluorescence slope in experiment [5] is -0.000212 (inactive).

`COC(=O)c1ccccc1NC(=O)c1cc(-c2ccc(OC)c(OC)c2)on1`: in experiment [1], the cell count turned out to be 443. The inhibition in experiment [1] was -28.4% (inactive); in experiment [3], -29.1% (inactive); in experiment [7] it was 3.07% (inactive); in experiment [8], 5.03% (inactive). Further, the inhibition of aggregation in experiment [2] is -3.3% (inactive). Moreover, the results for the nuclei count in experiment [2] and in experiment [3] were 104% and 111%, respectively. For the same molecule, the values for the fluorescence slope in experiment [4] and in experiment [6] were -0.269 (inactive) and 0.00826 (inactive), respectively. In addition, the NADPH fluorescence slope in experiment [5] is -3.4e-05 (inactive).

Regarding `COc1ccc2oc(C)c(C(=O)Cn3ccnc3)c2c1`, the cell count in experiment [1] worked out at 488. Moreover, the inhibition in experiment [1] was -7.3% (inactive); in experiment [3], -16% (inactive); in experiment [7], -26.4% (inactive); in experiment [8], -28.5% (inactive). For the same molecule, the inhibition of aggregation in experiment [2] was 22.7% (inactive). In addition, the nuclei count in experiment [2] worked out at 54.3%; in experiment [3] it was 108%. Besides, the figures for the fluorescence slope in experiment [4] and in experiment [6] were -0.578 (inactive) and 0.00618 (inactive), respectively. Moreover, the NADPH fluorescence slope in experiment [5] is -1.5e-05 (inactive).

On to `Cc1cccc2cc(C(c3nnnn3C(C)(C)C)N3CCN(C(=O)c4ccco4)CC3)c(=O)[nH]c12` (centres undefined), for which, in experiment [1], the cell count worked out at 283. Besides, the inhibition in experiment [1] was -1.9% (inactive); in experiment [3], -29.9% (inactive); in experiment [7], 13.4% (inactive); in experiment [8], 16% (inactive). In addition, in experiment [2], the inhibition of aggregation is -6.7% (inactive). Besides, the nuclei count in experiment [2] is 96.1%; in experiment [3], 88.4%. Further, the fluorescence slope in experiment [4] was -0.439 (inactive); in experiment [6], 0.00557 (inactive). Besides, the NADPH fluorescence slope in experiment [5] is -5.7e-05 (inactive).

Regarding `CCC(c1nnc(SCC(=O)NCC2CCCO2)n1Cc1ccccc1)N(C)C` (centres undefined), the cell count in experiment [1] worked out at 414. Also, the inhibition was -5.7% (inactive) in experiment [1], -136% (inactive) in experiment [3], 21% (inactive) in experiment [7] and 25.8% (inactive) in experiment [8]. Moreover, in experiment [2], the inhibition of aggregation is 0.8% (inactive). Also, the nuclei count in experiment [2] was found to be 52.5%; in experiment [3], 110%. The fluorescence slope in experiment [4] was -0.508 (inactive); in experiment [6], 0.00548 (inactive). In addition, the NADPH fluorescence slope in experiment [5] was -2.1e-05 (inactive).

As for `COC(=O)c1sc(NC(=O)c2ccoc2C)nc1C`, in experiment [1], the cell count came to 554. Besides, the inhibition in experiment [1] was -7.5% (inactive); in experiment [3] it was 15.5% (inactive); in experiment [7], -18.1% (inactive); in experiment [8], -76.5% (inactive). In addition, in experiment [2], the inhibition of aggregation is 8.8% (inactive). Further, the figures for the nuclei count in experiment [2] and in experiment [3] were 94.1% and 98%, respectively. Moreover, the results for the fluorescence slope in experiment [4] and in experiment [6] were -0.557 (inactive) and 0.00464 (inactive), respectively. In addition, in experiment [5], the NADPH fluorescence slope was 8.6e-06 (inactive).

As to `COCCCNC(=O)CCc1nc(-c2ccccc2Cl)no1`, in experiment [1], the cell count came out at 476. The inhibition in experiment [1] is 8.6% (inactive); in experiment [3], -130% (inactive); in experiment [7] it was 17.7% (inactive); in experiment [8], 23.4% (inactive). Moreover, in experiment [2], the inhibition of aggregation was -10.1% (inactive). The values for the nuclei count in experiment [2] and in experiment [3] were 95.7% and 132%, respectively. For the same molecule, the fluorescence slope is -0.556 (inactive) in experiment [4] and 0.00327 (inactive) in experiment [6]. Besides, the NADPH fluorescence slope in experiment [5] is -9.5e-06 (inactive).

For `N#Cc1c(N)nc(SCc2ccncc2)c(C#N)c1-c1cccs1`, in experiment [1], the cell count is 321. In addition, the inhibition in experiment [1] is 10.9% (inactive); in experiment [3], 13.8% (inactive); in experiment [7] it was 26.1% (inactive); in experiment [8] it was 25.1% (inactive). Besides, the inhibition of aggregation in experiment [2] was -2.2% (inactive). Besides, the nuclei count in experiment [2] stood at 32.8%; in experiment [3], 107%. Also, the fluorescence slope was -0.529 (inactive) in experiment [4] and 0.0051 (inactive) in experiment [6]. Besides, in experiment [5], the NADPH fluorescence slope was -2.3e-05 (inactive).

For the molecule `O=C(Cn1ccc2ccccc2c1=O)NCCC(=O)NC1CCN(Cc2ccccc2)CC1`, in experiment [1], the cell count came out at 661. The inhibition in experiment [1] is -8.5% (inactive); in experiment [3], -130% (inactive); in experiment [7] it was -8.1% (inactive); in experiment [8], 0.132% (inactive). Besides, the inhibition of aggregation in experiment [2] was 2.9% (inactive). Also, the nuclei count in experiment [2] was 83.9%; in experiment [3], 129%. For the same molecule, the results for the fluorescence slope in experiment [4] and in experiment [6] were -0.486 (inactive) and 0.00456 (inactive), respectively. Besides, the NADPH fluorescence slope in experiment [5] was -0.000203 (inactive).

For the molecule `Cc1cc(NC(=O)c2cnn3cccnc23)no1`, the cell count in experiment [1] came out at 467. For the same molecule, the inhibition in experiment [1] is 0.3% (inactive); in experiment [3], -33.8% (inactive); in experiment [7], -57.6% (inactive); in experiment [8] it was -124% (inactive). In addition, the inhibition of aggregation in experiment [2] was 3.3% (inactive). Moreover, the nuclei count was determined as 104% in experiment [2] and 119% in experiment [3]. In addition, the results for the fluorescence slope in experiment [4] and in experiment [6] were -0.613 (inactive) and 0.00996 (inactive), respectively. Besides, the NADPH fluorescence slope in experiment [5] was -4.3e-05 (inactive).
